High-throughput results: PubChem BioAssay, Broad Institute
Only some compounds are listed: those with a hit (about 5.8% of all), similar ones and a draw of the others.
KDM4C inh – inhibitors of human demethylase GASC-1 KDM4C | GST-KDM4C 2-372, H3K9me3 peptide, LANCE TR-FRET | inhibition, % at 12.5 µM | actives 0.15% (n = 96,000) | AID 720574;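 active means mean replicate inhibition above about 25%, with at least 55% of replicates also reaching it, limit read from the data, passing the limit was not always enough; inconclusive means only one of those two conditions met; inactive means neither condition met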
Target sequence (Q9H3R0 2-372 limits assumed): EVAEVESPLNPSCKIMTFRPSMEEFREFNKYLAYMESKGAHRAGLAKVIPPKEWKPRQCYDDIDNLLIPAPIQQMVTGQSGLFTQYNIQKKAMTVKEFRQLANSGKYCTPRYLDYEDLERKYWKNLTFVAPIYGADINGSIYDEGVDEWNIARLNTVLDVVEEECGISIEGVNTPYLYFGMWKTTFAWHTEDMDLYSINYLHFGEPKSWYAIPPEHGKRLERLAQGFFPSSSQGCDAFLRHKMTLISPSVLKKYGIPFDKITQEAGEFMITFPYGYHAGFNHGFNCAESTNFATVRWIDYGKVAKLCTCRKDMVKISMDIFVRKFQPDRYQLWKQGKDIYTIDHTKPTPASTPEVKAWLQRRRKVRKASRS
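Material: GST-tagged GASC-1 (JMJD2C) catalytic fragment, aa 2-372. Input: enzyme final amount 10 nM. Medium: HEPES buffer, pH 7.5, plus ascorbate. Reagent: H3K9me3 peptide substrate, Fe(II), 2-oxoglutarate. Doses: single dose. Times: reaction 30 min RT, detection step 1 h RT. Measured by: LANCE TR-FRET. Evaluation: Fall in 671/618 emission ratio as inhibition.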
IDH1 R132H inh – blocks human IDH1 R132H reductase activity; diaphorase/resazurin fluorescence, 60 min; inhibition, % at 10 µM; actives 0.18% (n = 70,000); AID 624101; in the data active means inhibition above about 34%; inconclusive means no clear call, values can overlap the other calls; inactive means below about 11%
Target sequence (O75874 whole entry R132H): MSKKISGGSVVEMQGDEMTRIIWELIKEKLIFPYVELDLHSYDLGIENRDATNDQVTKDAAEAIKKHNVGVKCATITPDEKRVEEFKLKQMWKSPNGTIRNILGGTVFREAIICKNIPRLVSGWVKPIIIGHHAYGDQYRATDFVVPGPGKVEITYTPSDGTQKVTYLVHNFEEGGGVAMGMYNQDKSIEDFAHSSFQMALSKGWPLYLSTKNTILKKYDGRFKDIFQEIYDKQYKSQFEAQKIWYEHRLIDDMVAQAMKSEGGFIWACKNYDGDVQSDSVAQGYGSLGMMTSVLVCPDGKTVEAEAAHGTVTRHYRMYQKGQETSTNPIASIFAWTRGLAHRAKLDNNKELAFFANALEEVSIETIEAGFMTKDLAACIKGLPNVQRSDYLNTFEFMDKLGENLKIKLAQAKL
Pf Dd2 growth – inhibitors of Plasmodium falciparum Dd2 growth. P. falciparum Dd2 growth, SYBR Green, 72 h; stronger effect = lower value. activity change, % at 10 µM. actives 2.3% (n = 94,000). AID 1159554; in the data active means activity change below about -80%; inconclusive means no clear call, values can overlap the other calls
T cruzi growth-1 – blocks T. cruzi growth in NIH3T3 culture; inhibition, % at 8.34 µM; T. cruzi beta-gal in NIH3T3, GalScreen luminescence, 90 h; actives 5.9% (n = 77,000);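 active means mean inhibition above about 93%, with at least 55% of replicates each passing it, limit read from the data, passing the limit was not always enough; inconclusive means only one of those two conditions holds; inactive means neither condition holds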
T cruzi growth-2 – blocks T. cruzi growth in NIH3T3 host cells; inhibition, % at 8.35 µM; T. cruzi beta-gal in NIH3T3, GalScreen luminescence, 90 h; AID 651739; shares compounds with T cruzi growth-1; actives 72% (n = 5,600);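 active means mean replicate inhibition above about 95% and at least 55% of replicates individually reaching it, limit read from the data; inconclusive means only one of the two criteria is met; inactive means neither criterion is met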
T cruzi growth-3 – Trypanosoma cruzi proliferation inhibition; T. cruzi beta-gal in NIH3T3, GalScreen luminescence, 90 h; actives 21% (n = 5,600); inhibition, % at 2.09 µM; shares compounds with T cruzi growth-1;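 active means mean inhibition above about 95%, with at least 55% of replicates also reaching it, limit read from the data; inconclusive means meets just one of the two conditions; inactive means meets neither condition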
3T3 cytotox – NIH/3T3 (mouse) viability loss; actives 14% (n = 5,600); NIH/3T3 viability, CellTiter-Glo ATP luminescence, 90 h; shares compounds with T cruzi growth-1; cytotoxicity (signal decrease), % at 8.35 µM;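 active means mean signal decrease across replicates above about 35% based on untreated-well scatter, with enough replicates individually passing, limit read from the data; inconclusive means no rule stated though some were filed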
NIH3T3 tox 2 – cytotoxicity in mouse NIH/3T3 fibroblasts; inhibition, % at 24.9 µM; NIH/3T3 viability, CellTiter-Glo ATP luminescence, 90 h; shares compounds with T cruzi growth-1; actives 56% (n = 5,600);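 active means mean loss of cell viability signal at or above a set limit, and enough replicates individually reaching it; inconclusive means meets only the mean limit or only the replicate share; inactive means meets neither condition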
Each line names hits and unclear results; the compound was inactive in the other large screens (follow-up assays come after a bar, where shown); ! = a repeat was not active.

C[C@@H]1CN([C@@H](C)CO)C(=O)c2cc(NC(=O)Nc3ccc4c(c3)OCO4)ccc2O[C@@H](C)CCCCO[C@H]1CN(C)C	T cruzi growth-1 100.4 | T cruzi growth-2 112.1 | T cruzi growth-3 inactive | 3T3 cytotox inactive | NIH3T3 tox 2 inactive
CS(=O)(=O)N(CC(=O)Nc1ccc(I)cc1)c1ccc(Cl)cc1Cl	none (no result: KDM4C inh, Pf Dd2 growth, T cruzi growth-1)
C[C@H](CO)N1C[C@H](C)[C@H](CN(C)Cc2ccc(Cl)c(Cl)c2)Oc2ccc(NC(=O)Nc3cccc4ccccc34)cc2C1=O	none
N#Cc1cccc(-c2ccc3c(c2)[C@H]2[C@H](CCN2S(=O)(=O)c2cccc(F)c2)[C@@H](CO)N3)c1	T cruzi growth-1 inconclusive (no result: IDH1 R132H inh) | T cruzi growth-2 105.9 | T cruzi growth-3 inactive | 3T3 cytotox 46.0 | NIH3T3 tox 2 51.2
COc1cccc(-c2ccc3c(c2)O[C@H](CN(C)C(=O)C2CCC2)[C@H](C)CN([C@@H](C)CO)S3(=O)=O)c1	T cruzi growth-1 103 | T cruzi growth-2 95 | T cruzi growth-3 inactive | 3T3 cytotox 57 | NIH3T3 tox 2 78
C[C@@H]1CN([C@H](C)CO)S(=O)(=O)c2ccc(C#Cc3ccccc3F)cc2O[C@@H]1CN(C)C(=O)Cc1ccccc1	T cruzi growth-1 120.9 (no result: KDM4C inh) | T cruzi growth-2 96.5 | T cruzi growth-3 99.0 | 3T3 cytotox inactive | NIH3T3 tox 2 101.6
C[C@@H]1CN([C@@H](C)CO)C(=O)c2cc(NS(=O)(=O)c3ccc(Cl)cc3)ccc2O[C@@H](C)CCCCO[C@@H]1CN(C)C(=O)Nc1ccccc1	T cruzi growth-1 100 | T cruzi growth-2 98 | T cruzi growth-3 inactive | 3T3 cytotox inactive | NIH3T3 tox 2 24
COc1cc(C(=O)O)cc(OC)c1O	none (no result: KDM4C inh, Pf Dd2 growth, T cruzi growth-1)
COC(=O)c1cc(OC)c(OC)cc1NC(=O)COc1ccc(Br)cc1Cl	none (no result: KDM4C inh, Pf Dd2 growth, T cruzi growth-1)
CCCNC(=O)N1[C@H](C#N)[C@@H](c2ccc(C3=CCCCC3)cc2)[C@@H]1CO	T cruzi growth-1 103 (no result: IDH1 R132H inh) | T cruzi growth-2 105 | T cruzi growth-3 inactive | 3T3 cytotox inactive | NIH3T3 tox 2 inactive
COCC(=O)N1CCCCN2[C@@H](CO)[C@H](c3ccc(-c4ccc(OC)cc4)cc3)[C@@H]2C1	T cruzi growth-1 104 (no result: IDH1 R132H inh) | T cruzi growth-2 inactive | T cruzi growth-3 inactive | 3T3 cytotox inactive | NIH3T3 tox 2 inactive
N#Cc1ccc(-c2ccc3c(c2)[C@@H]2[C@@H](CCN2S(=O)(=O)c2ccccc2F)[C@H](CO)N3)cc1	none (no result: IDH1 R132H inh)
C/C=C/c1ccc2c(c1)O[C@H](CN(C)Cc1ccccc1F)[C@H](C)CN([C@@H](C)CO)S2(=O)=O	T cruzi growth-1 120 | T cruzi growth-2 111 | T cruzi growth-3 inactive | 3T3 cytotox 36 | NIH3T3 tox 2 105
C[C@@H]1CN([C@@H](C)CO)C(=O)c2cc(NC(=O)Nc3cccc4ccccc34)ccc2O[C@@H](C)CCCCO[C@H]1CN(C)C	T cruzi growth-1 99 | T cruzi growth-2 inactive | T cruzi growth-3 inactive | 3T3 cytotox inactive | NIH3T3 tox 2 inactive
CCC1(C)Cc2nc3nc(SCC(=O)c4ccc(Br)cc4)n(-c4ccccc4)c(=O)c3cc2CO1 (configuration not stated)	none (no result: KDM4C inh, Pf Dd2 growth, T cruzi growth-1)
COCC#Cc1ccc2c(c1)O[C@H](CN(C)S(=O)(=O)c1cccc(F)c1)[C@H](C)CN([C@H](C)CO)S2(=O)=O	Pf Dd2 growth -82.3, T cruzi growth-1 107.3 | T cruzi growth-2 inactive | T cruzi growth-3 inactive | 3T3 cytotox inactive | NIH3T3 tox 2 62.5
C[C@H]1CCCCO[C@H](CN(C)C)[C@@H](C)CN([C@@H](C)CO)C(=O)c2cc(NC(=O)CCCCCC(=O)Nc3ccccc3N)ccc2O1	T cruzi growth-1 97 (no result: IDH1 R132H inh) | T cruzi growth-2 102 | T cruzi growth-3 inactive | 3T3 cytotox inactive | NIH3T3 tox 2 inactive
C[C@@H]1CN([C@H](C)CO)S(=O)(=O)c2ccc(C#Cc3ccccc3F)cc2O[C@@H]1CN(C)C(=O)Cc1ccncc1	none (no result: T cruzi growth-1)
O=C(Nc1cccc(F)c1)N1CCCCN2[C@H](CO)[C@H](c3ccc(-c4ccncc4)cc3)[C@@H]2C1	T cruzi growth-1 107.8 (no result: IDH1 R132H inh) | T cruzi growth-2 99.6 | T cruzi growth-3 inactive | 3T3 cytotox inactive | NIH3T3 tox 2 inactive
N#Cc1ccc(-c2ccc3c(c2)[C@H]2[C@H](CCN2S(=O)(=O)c2cccc(F)c2)[C@H](CO)N3)cc1	none (no result: IDH1 R132H inh)
Cc1ccc(NS(=O)(=O)c2cc(C(=O)NCC3CCCO3)ccc2Cl)c(C)c1 (configuration not stated)	none (no result: KDM4C inh, Pf Dd2 growth, T cruzi growth-1)
CC(C)CC#Cc1ccc2c(c1)O[C@@H](CN(C)CC1CCOCC1)[C@H](C)CN([C@@H](C)CO)S2(=O)=O	none
O=C(NC[C@H]1N[C@@H](CO)[C@H]1c1ccc(-c2ccccc2)cc1)c1ccccc1F	none (no result: IDH1 R132H inh)
COc1ccc(S(=O)(=O)N(C)C[C@@H]2Oc3cc(C#CC4CCCCC4)ccc3S(=O)(=O)N([C@H](C)CO)C[C@@H]2C)cc1	none (no result: IDH1 R132H inh)
CC(C)CC#Cc1ccc2c(c1)O[C@@H](CN(C)S(=O)(=O)c1cccc(F)c1)[C@@H](C)CN([C@H](C)CO)S2(=O)=O	T cruzi growth-1 120.0 | T cruzi growth-2 inactive | T cruzi growth-3 99.7 | 3T3 cytotox inactive | NIH3T3 tox 2 57.1
COc1ccc(S(=O)(=O)N2CC3(CN(Cc4ccncc4)[C@H](CO)c4[nH]c5cc(OC)ccc5c43)C2)cc1	none (no result: IDH1 R132H inh, T cruzi growth-1)
C[C@H]1CN([C@@H](C)CO)S(=O)(=O)c2ccc(C#CCN(C)C)cc2O[C@@H]1CN(C)S(=O)(=O)c1cccc(F)c1	none (no result: T cruzi growth-1)
C[C@H]1CCCCO[C@@H](CN(C)C(=O)Nc2ccccc2)[C@@H](C)CN([C@@H](C)CO)C(=O)c2cc(NC(=O)Nc3ccc4c(c3)OCO4)ccc2O1	T cruzi growth-1 123 | T cruzi growth-2 113 | T cruzi growth-3 inactive | 3T3 cytotox inactive | NIH3T3 tox 2 inactive
CCOc1ccc(C)cc1S(=O)(=O)NCC1CCCO1 (configuration not stated)	none (no result: KDM4C inh, Pf Dd2 growth, T cruzi growth-1)
C/C=C/c1ccc2c(c1)O[C@@H](CN(C)Cc1cncnc1)[C@H](C)CN([C@H](C)CO)S2(=O)=O	none (no result: T cruzi growth-1)
O=C(C[C@H]1CC[C@@H]2[C@H](COC[C@@H](O)CN2C(=O)Nc2ccc(Cl)c(Cl)c2)O1)NCc1ccc(Cl)cc1	T cruzi growth-1 101.7 (no result: IDH1 R132H inh) | T cruzi growth-2 100.4 | T cruzi growth-3 inactive | 3T3 cytotox 37.7 | NIH3T3 tox 2 56.1
C[C@H]1CCCCO[C@H](CN(C)S(=O)(=O)c2cccs2)[C@@H](C)CN([C@@H](C)CO)C(=O)c2cc(NC(=O)C3CCCCC3)ccc2O1	none (no result: IDH1 R132H inh)
O=C(C[C@@H]1CC[C@@H]2[C@H](COC[C@@H](O)CN2Cc2ccccc2)O1)N[C@@H]1CCN(Cc2ccccc2)C1	T cruzi growth-1 inconclusive (no result: IDH1 R132H inh) | T cruzi growth-2 inconclusive | T cruzi growth-3 inactive | 3T3 cytotox inactive | NIH3T3 tox 2 inactive
O=C(COc1ccccc1)NC(=S)Nc1cc(-c2nc3ccccc3o2)ccc1Cl	none (no result: KDM4C inh, Pf Dd2 growth, T cruzi growth-1)
